# Measurements published in ChEMBL document CHEMBL1149868, “Synthesis and in vitro anti-leishmanial activity of 1-[5-(5-nitrofuran-2-yl)-1,3,4-thiadiazol-2-yl]- and 1-[5-(5-nitrothiophen-2-yl)-1,3,4-thiadiazol-2-yl]-4-aroylpiperazines” (Bioorg Med Chem, 2008).
# pIC50: −log10 of the molar value. The source made the active and inactive calls. The rule behind the calls is not given here.
# How the values were obtained:
# [1] = Partition coefficient, log p of the compound; assay type: physicochemical; details: octanol/water
# Leishmania major [2] = assay: Antileishmanial activity against Leishmania major MRHO/IR/75/ER promastigotes by MTT assay; assay type: functional, organism-based
# Summary of the method: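 L. major MRHO/IR/75/ER promastigotes from early log phase, 2×10^6/mL, in phenol red free RPMI 1640 with 10% FBS, 2 mM glutamine, pH ~7.2 and antibiotics. Exposed to serial drug dilutions for 24 h at 25 °C. MTT (0.5 mg/mL) added for 4 h at 37 °C, pellet dissolved in DMSO, A492 read. Two or more independent experiments in triplicate; IC50 by linear regression, means ± SD.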
# [3] = Cytotoxicity against mouse macrophages assessed as cell death at 19.18 uM after 24 hrs by MTT colorimetric assay; assay type: cell-based; details: macrophage
# Leishmania major [4] = assay: Antileishmanial activity against Leishmania major amastigotes in mouse macrophages assessed as decrease in infectivity index after 24 hrs; assay type: functional, organism-based
# Leishmania major [5] = assay: Antileishmanial activity against Leishmania major amastigotes assessed as decrease in infectivity in mouse macrophages after 24 hrs; assay type: functional, organism-based
# [6] = Cytotoxicity against mouse macrophages assessed as cell death at 13.11 uM after 24 hrs by MTT colorimetric assay; assay type: cell-based; details: macrophage
# Leishmania major [7] = assay: Antileishmanial activity against Leishmania major MRHO/IR/75/ER amastigotes by Giemsa staining
# [8] = Cytotoxicity against mouse macrophages assessed as cell death at >50 uM after 24 hrs by MTT colorimetric assay; assay type: cell-based; details: macrophage
# [9] = Cytotoxicity against mouse macrophages assessed as cell death at 25 uM after 24 hrs by MTT colorimetric assay; assay type: cell-based; details: macrophage
# [10] = Cytotoxicity against mouse macrophages assessed as cell death at 26.22 uM after 24 hrs by MTT colorimetric assay; assay type: cell-based; details: macrophage
# [11] = Cytotoxicity against mouse macrophages assessed as cell death at 30 uM after 24 hrs by MTT colorimetric assay; assay type: cell-based; details: macrophage
# Summary of the method: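 Mouse peritoneal macrophages were seeded at 2×10^5 cells/well and allowed to adhere. Medium was then replaced with compound-containing medium and cells were incubated 24 h at 37 °C in humidified 5% CO2. Controls received medium plus DMSO. Viability was read by MTT. % cell death = (control viability − treated viability)/control viability. Values are means ± SD.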
# [12] = Cytotoxicity against mouse macrophages assessed as cell death at 11.69 uM after 24 hrs by MTT colorimetric assay; assay type: cell-based; details: macrophage
# [13] = Cytotoxicity against mouse macrophages assessed as cell death at 24.69 uM after 24 hrs by MTT colorimetric assay; assay type: cell-based; details: macrophage
# [14] = Cytotoxicity against mouse macrophages assessed as cell death at 24.11 uM after 24 hrs by MTT colorimetric assay; assay type: cell-based; details: macrophage
# [15] = Cytotoxicity against mouse macrophages assessed as cell death at 28.26 uM after 24 hrs by MTT colorimetric assay; assay type: cell-based; details: macrophage
# [16] = Cytotoxicity against mouse macrophages assessed as cell death at 34.44 uM after 24 hrs by MTT colorimetric assay; assay type: cell-based; details: macrophage
# [17] = Cytotoxicity against mouse macrophages assessed as cell death at 13.19 uM after 24 hrs by MTT colorimetric assay; assay type: cell-based; details: macrophage
# [18] = Cytotoxicity against mouse macrophages assessed as cell death at 11.75 uM after 24 hrs by MTT colorimetric assay; assay type: cell-based; details: macrophage
# [19] = Cytotoxicity against mouse macrophages assessed as cell death at 10.73 uM after 24 hrs by MTT colorimetric assay; assay type: cell-based; details: macrophage
# [20] = Cytotoxicity against mouse macrophages assessed as cell death at 23.78 uM after 24 hrs by MTT colorimetric assay; assay type: cell-based; details: macrophage
Molecule,logP [1],pIC50 (Leishmania major [2]),Activity (Leishmania major [4]),Activity (Leishmania major [5]),Activity (Leishmania major [7]),other results
O=C(c1cccs1)N1CCN(c2nnc(-c3ccc([N+](=O)[O-])o3)s2)CC1,0.78,4.72,,,,Activity [3]: 2.4%
O=C(c1ccc(Br)s1)N1CCN(c2nnc(-c3ccc([N+](=O)[O-])o3)s2)CC1,2.22,4.88,Active,Active,Active,Activity [6]: 7.7%
O=C(c1cccc(Cl)c1)N1CCN(c2nnc(-c3ccc([N+](=O)[O-])s3)s2)CC1,2.29,< 4.30,,,,Activity [8]: 5.5%
O=C(c1ccccc1)N1CCN(c2nnc(-c3ccc([N+](=O)[O-])s3)s2)CC1,2.52,4.60,,,,Activity [9]: 8.9%
O=C(c1ccc(Cl)cc1)N1CCN(c2nnc(-c3ccc([N+](=O)[O-])o3)s2)CC1,1.95,4.58,,,,Activity [10]: 9.7%
MEGLUMINE ANTIMONATE,,,,,,Activity [11]: 40.4%
O=C(c1ccccc1)N1CCN(c2nnc(-c3ccc([N+](=O)[O-])o3)s2)CC1,2.17,4.93,Active,Active,Active,Activity [12]: 7.1%
O=C(c1ccc(Br)s1)N1CCN(c2nnc(-c3ccc([N+](=O)[O-])s3)s2)CC1,2.57,4.61,,,,Activity [13]: 9.2%
O=C(c1ccc(Cl)cc1)N1CCN(c2nnc(-c3ccc([N+](=O)[O-])s3)s2)CC1,2.29,4.62,,,,Activity [14]: 7.2%
O=C(c1cccs1)N1CCN(c2nnc(-c3ccc([N+](=O)[O-])s3)s2)CC1,1.13,4.55,,,,Activity [15]: 8.7%
O=C(c1ccccc1Cl)N1CCN(c2nnc(-c3ccc([N+](=O)[O-])s3)s2)CC1,2.29,4.46,,,,Activity [16]: 6.1%
O=C(c1cccc(Cl)c1)N1CCN(c2nnc(-c3ccc([N+](=O)[O-])o3)s2)CC1,1.95,4.88,Active,Active,Active,Activity [17]: 9.7%
O=C(c1ccc(Cl)s1)N1CCN(c2nnc(-c3ccc([N+](=O)[O-])o3)s2)CC1,1.92,4.93,Active,Active,Active,Activity [18]: 7.6%
O=C(c1ccccc1Cl)N1CCN(c2nnc(-c3ccc([N+](=O)[O-])o3)s2)CC1,1.95,4.97,Active,Active,Active,Activity [19]: 8.7%
O=C(c1ccc(Cl)s1)N1CCN(c2nnc(-c3ccc([N+](=O)[O-])s3)s2)CC1,2.27,4.62,,,,Activity [20]: 9.8%
